The IC50 is the concentration at which inhibition is half-maximal.

The source made the active and inactive calls. No cut-off for these calls is given here.

Here are results for 5 molecules from ChEMBL document CHEMBL2034978, “Synthesis and evaluation of curcumin-related compounds for anticancer activity” (Eur J Med Chem, 2012).

Assay [1] relates to HT-29. As to the kind of experiment: Ratio of curcumin IC50 to compound IC50 for human HT-29 cells. The class given is functional. The gist of the method: (§1)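 Curcumin served as positive control in each incubation, with its growth-inhibition data averaged across experiments.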
Assay [2] relates to HT-29. The experiment in a line: Cytotoxicity against human HT-29 cells after 72 hrs by MTT assay. Format: functional, cell-based. To be noted: HT-29, 72 h. The procedure, abridged: (§2)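 Seeded at 0.2 × 10⁵ cells/ml, grown 24 h, then exposed 72 h to a range of concentrations (upper limit 30). MTT read-out: formazan dissolved in DMSO, absorbance at 540 nm, growth expressed as percent of DMSO-treated cells.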
(Tetrazolium dyes change colour on reduction, which living cells bring about.)

In assay [3] the test system is PANC-1. As to the kind of experiment: Ratio of curcumin IC50 to compound IC50 for human PANC1 cells. Format: functional. The procedure, abridged:
as §1

Assay [4] concerns PC-3. As to the kind of experiment: Inhibition of Akt phosphorylation in human PC3 cells at 0.5 uM after 24 hrs by Western blotting relative to beta-actin. Format: cell-based. The procedure, abridged:
(§3)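 PC-3 cells were seeded at 1 × 10⁵ cells/ml in 100 mm dishes, grown 24 h, then treated 24 h. Cells were lysed in Tris-HCl pH 7.4 buffer containing NaF, pyrophosphate, orthovanadate and Triton X-100, and lysates cleared at 12,000×g. Blots on PVDF were probed with anti-phospho-Akt or anti-phospho-Erk1/2, detected by ECL, quantified by optical density and normalized to β-actin.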
A general note: A western blot detects proteins with antibodies after separation by electrophoresis.

Assay [5] concerns the target Mitogen-activated protein kinase; ERK1/ERK2 (Homo sapiens) (UniProt P27361+P28482). As to the kind of experiment: Inhibition of ERK1/2 phosphorylation in human PC3 cells at 0.5 uM after 24 hrs by Western blotting relative to beta-actin. Format: cell-based. To be noted: PC-3. The gist of the method: as §3
The subject of assay [6] is PC-3. As to the kind of experiment: Ratio of curcumin IC50 to compound IC50 for human PC3 cells. Format: functional. The gist of the method: as §1
Assay [7] deals with PC-3. As to the kind of experiment: Induction of apoptosis in human PC3 cells at <1 uM after 96 hrs by morphology analysis. Format: functional, cell-based.
Assay [8] concerns PC-3. As to the kind of experiment: Cytotoxicity against human PC3 cells after 72 hrs by MTT assay. Format: functional, cell-based. The note with it: PC-3, 72 h. The gist of the method: as §2
The test system of assay [9] is PANC-1. As to the kind of experiment: Cytotoxicity against human PANC1 cells after 72 hrs by MTT assay. The class given is functional, cell-based. To be noted: PANC-1, 72 h. The gist of the method:
as §2

Chain of Mitogen-activated protein kinase; ERK1/ERK2 (Homo sapiens) (P27361 whole entry, looked up): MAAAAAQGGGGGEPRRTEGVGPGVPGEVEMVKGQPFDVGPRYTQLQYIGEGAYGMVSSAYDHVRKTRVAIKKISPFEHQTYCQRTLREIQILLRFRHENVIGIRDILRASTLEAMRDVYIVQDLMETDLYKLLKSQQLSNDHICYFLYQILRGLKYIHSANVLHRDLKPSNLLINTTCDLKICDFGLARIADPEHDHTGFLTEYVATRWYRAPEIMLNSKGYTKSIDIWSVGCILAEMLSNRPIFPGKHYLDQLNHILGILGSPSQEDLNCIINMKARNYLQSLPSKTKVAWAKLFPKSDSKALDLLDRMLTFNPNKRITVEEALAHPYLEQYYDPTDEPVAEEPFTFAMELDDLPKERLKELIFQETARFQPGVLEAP
Chain of Mitogen-activated protein kinase; ERK1/ERK2 (Homo sapiens) (P28482 whole entry, looked up): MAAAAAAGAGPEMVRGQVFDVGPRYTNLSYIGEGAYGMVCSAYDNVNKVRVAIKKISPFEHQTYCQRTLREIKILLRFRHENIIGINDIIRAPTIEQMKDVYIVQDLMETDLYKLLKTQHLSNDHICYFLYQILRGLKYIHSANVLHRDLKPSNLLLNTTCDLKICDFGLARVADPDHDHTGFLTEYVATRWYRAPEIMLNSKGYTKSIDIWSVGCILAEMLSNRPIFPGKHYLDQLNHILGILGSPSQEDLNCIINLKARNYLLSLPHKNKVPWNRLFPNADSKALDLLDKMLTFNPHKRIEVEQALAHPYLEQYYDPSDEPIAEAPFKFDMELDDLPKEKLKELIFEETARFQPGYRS

Consider `O=C1/C(=C/c2cccnc2)CSC/C1=C\c1cccnc1`, for which the Ratio IC50 amounted to 27 in the assay on HT-29 [1], 45 in the assay with PANC-1 [3] and 21 in the assay with PC-3 [6]. For the same molecule, the IC50 in the assay on HT-29 [2] came out at 790 nM; in the assay on PC-3 [8], 960 nM; with PANC-1 [9], 510 nM. The inhibition entry in the assay with PC-3 [4] is “inactive”. The inhibition result in assay [5] was “Active”. In addition, the outcome in the assay on PC-3 [7] was Active.
Regarding `COc1cc(C=C2CSCC(=Cc3cc(OC)c(OC)c(OC)c3)C2=O)cc(OC)c1OC`, the results for the “Ratio IC50” value in the assay on HT-29 [1], with PANC-1 [3] and in the assay with PC-3 [6] were 72, 34 and 69, respectively. For the same molecule, the values for the IC50 with HT-29 [2], with PC-3 [8] and in the assay on PANC-1 [9] were 260 nM, 280 nM and 700 nM, respectively. In addition, the inhibition result in the assay on PC-3 [4] was “inactive”. The inhibition result in assay [5] is “Active”. The outcome with PC-3 [7] was Active.
With `COc1cc(/C=C/C(=O)CC(=O)/C=C/c2ccc(O)c(OC)c2)ccc1O` [CURCUMIN], the IC50 with HT-29 [2] came out at 18700 nM; in the assay with PC-3 [8], 19400 nM; in the assay on PANC-1 [9], 23700 nM. In addition, the inhibition result (in the assay with PC-3 [4]; in assay [5]) was “inactive” throughout. In the assay with PC-3 [7], the outcome was inactive.
Take `O=C1/C(=C/c2ccccn2)CSC/C1=C\c1ccccn1`: the “Ratio IC50” value in the assay on HT-29 [1], with PANC-1 [3] and in the assay on PC-3 [6] was 21 each time. The IC50 with HT-29 [2] came to 760 nM; with PC-3 [8], 520 nM; in the assay on PANC-1 [9] it was 700 nM. Further, the inhibition entry with PC-3 [4] was “inactive”. Besides, in [5], the inhibition entry was “Active”. In addition, the outcome in the assay with PC-3 [7] was Active.
As for `COc1cc(/C=C2\COC/C(=C\c3cc(OC)c(OC)c(OC)c3)C2=O)cc(OC)c1OC`, the “Ratio IC50” value in the assay on HT-29 [1] is 117; with PANC-1 [3] it was 46; in the assay with PC-3 [6], 72. For the same molecule, the IC50 in the assay with HT-29 [2] turned out to be 160 nM; in the assay with PC-3 [8] it was 270 nM; with PANC-1 [9] it was 520 nM. For the same molecule, the inhibition result (in the assay on PC-3 [4]; in assay [5]) was “Active” throughout. In addition, the result in the assay with PC-3 [7] was Active.
